These results are taken from ChEMBL document CHEMBL4052623, “Synthesis and antiproteasomal activity of novel O-benzyl salicylamide-based inhibitors built from leucine and phenylalanine” (Eur J Med Chem, 2017).

The term GI50 denotes the concentration giving 50% growth inhibition. As usually defined, the IC50 is the concentration at which inhibition is half-maximal.

One assay concerns K562. The assay is described as follows: Antiproliferative activity against human K562 cells after 72 hrs by calcein AM staining based fluorescence assay. The format is functional. The following applies: K562, 72 h. An outline of the steps:
(§1)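 Cells treated with three-fold compound dilutions in triplicate for 72 h. Calcein AM added afterwards and live-cell fluorescence read at 485/538 nm (ex/em). GI50, the concentration lethal to 50% of tumour cells, calculated from dose-response curves.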

The subject of a further assay is CCRF-CEM. The assay is described as follows: Antiproliferative activity against human CEM cells after 72 hrs by calcein AM staining based fluorescence assay. The assay is classed as functional. An outline of the steps: as §1
For a further assay, the system named is U-266. The assay is described as follows: Antiproliferative activity against human U266 cells after 72 hrs by calcein AM staining based fluorescence assay. The assay is classed as functional. To be noted: U-266, 72 h. An outline of the steps: as §1
The target of assay [1] is T1, Proteasome Macropain subunit MB1 (Homo sapiens) (UniProt P28074).
T1 sequence (whole entry): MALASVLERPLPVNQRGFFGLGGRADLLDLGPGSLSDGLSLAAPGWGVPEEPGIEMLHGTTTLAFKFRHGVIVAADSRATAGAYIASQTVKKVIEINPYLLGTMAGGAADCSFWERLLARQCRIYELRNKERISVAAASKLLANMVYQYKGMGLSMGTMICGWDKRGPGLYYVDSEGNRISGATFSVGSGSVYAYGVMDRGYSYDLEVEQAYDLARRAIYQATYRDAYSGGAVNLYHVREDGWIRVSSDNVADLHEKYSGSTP
Briefly: Inhibition of chymotrypsin like activity of 26S proteasome beta 5 subunit in human U266 cells assessed as residual activity using N-Suc-LLVY-AMC as substrate at 10 uM preincubated for 1 hr followed by substrate addition and measured after 4 hrs by fluorescence assay relative to control. The format is cell-based.

The target of assay [2] is T2, Proteasome Macropain subunit MB1 (Homo sapiens, UniProt P28074).
T2 sequence (P28074 whole entry): T1 sequence (whole entry)
The assay is described as follows: Inhibition of chymotrypsin-like activity of 26S proteasome beta 5 subunit in human U266 cells using Suc-LLVY-aminoluciferin as substrate after 1 hr by Proteosome-Glo luminescence assay. The assay is classed as cell-based. An outline of the steps:
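U266 multiple myeloma cells plated at 20,000 cells/well and exposed to varying compound concentrations for 1 h at 37 °C, in duplicate. 26S proteasome activity measured immediately as luciferase-coupled hydrolysis of the β5 substrate Suc-LLVY-aminoluciferin (Proteasome-Glo), read by luminescence. Activity normalised to untreated cells; IC50 derived from dose-response curves.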

For assay [3], the target named is Proteasome Macropain subunit (Homo sapiens) (UniProt P49721). The assay is described as follows: Inhibition of trypsin like activity of 26S proteasome beta 2 subunit in human U266 cells assessed as residual activity using […] as substrate at 10 uM preincubated for 1 hr followed by substrate addition and measured after 4 hrs by fluorescence assay relative to control. The assay is classed as cell-based.

Assay [4] concerns the target T3, Proteasome component C5 (Homo sapiens) (UniProt P20618).
T3 sequence (whole entry): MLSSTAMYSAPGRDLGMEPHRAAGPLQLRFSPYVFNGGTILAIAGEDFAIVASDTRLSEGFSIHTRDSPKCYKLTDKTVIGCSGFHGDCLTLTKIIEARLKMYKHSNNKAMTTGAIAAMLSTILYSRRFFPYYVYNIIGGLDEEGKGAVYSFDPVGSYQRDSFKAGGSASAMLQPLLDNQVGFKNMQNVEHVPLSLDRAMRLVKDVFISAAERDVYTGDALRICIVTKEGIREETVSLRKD
The assay is described as follows: Inhibition of caspase like activity of 26S proteasome beta 1 subunit in human U266 cells assessed as residual activity using […] as substrate at 10 uM preincubated for 1 hr followed by substrate addition and measured after 4 hrs by fluorescence assay relative to control. The assay is classed as cell-based.

Proteasome Macropain subunit (Homo sapiens), sequence (P49721 whole entry): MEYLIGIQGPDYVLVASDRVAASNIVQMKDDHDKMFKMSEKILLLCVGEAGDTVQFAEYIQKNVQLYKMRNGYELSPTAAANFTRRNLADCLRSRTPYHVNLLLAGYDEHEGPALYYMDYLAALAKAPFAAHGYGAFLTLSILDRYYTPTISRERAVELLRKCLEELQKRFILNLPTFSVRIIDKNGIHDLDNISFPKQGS

Consider `CON(C)C(=O)[C@H](Cc1ccccc1)NC(=O)c1cc(Cl)ccc1O`, for which the GI50 with K562 was 99.1 µM; in the assay on CCRF-CEM it was 55.5 µM; with U-266, 72.4 µM.

With `COC(=O)[C@@H](CC(C)C)NC(=O)[C@H](CC(C)C)NC(=O)[C@H](CC(C)C)NC(=O)c1cc(Cl)ccc1OCc1ccccc1`, the GI50 was over 100 µM with K562, 51 µM with CCRF-CEM and 82 µM with U-266.

In the case of `COC(=O)[C@H](CC(C)C)NC(=O)[C@H](Cc1ccccc1)NC(=O)[C@H](CC(C)C)NC(=O)c1cc(Cl)ccc1OCc1ccccc1`, the GI50 in the assay on K562 was 58.5 µM; in the assay with CCRF-CEM, 48.5 µM; with U-266, 83.7 µM.

Turning to `CON(C)C(=O)[C@H](Cc1ccccc1)NC(=O)[C@H](Cc1ccccc1)NC(=O)c1cc(Cl)ccc1OCc1ccccc1`, the GI50 in the assay with K562 was 29.6 µM; in the assay with CCRF-CEM, 28.6 µM; in the assay with U-266, 72.1 µM.

For the compound `CON(C)C(=O)[C@H](CC(C)C)NC(=O)[C@H](Cc1ccccc1)NC(=O)c1cc(Cl)ccc1O`, the figures for the GI50 in the assay on K562, with CCRF-CEM and in the assay with U-266 were 90.9 µM, 64.1 µM and 71.6 µM, respectively.

With `O=C[C@H](Cc1ccccc1)NC(=O)c1cc(Cl)ccc1OCc1ccccc1`, the Activity in assay [1] is 70.8%; in assay [3] it was 70.2%; in assay [4], 53%. Further, the GI50 is 33.3 µM with K562, 17.7 µM in the assay with CCRF-CEM and 63.8 µM with U-266. Besides, in assay [2], the IC50 is over 1 µM.

Regarding `COC(=O)[C@@H](CC(C)C)NC(=O)[C@H](Cc1ccccc1)NC(=O)[C@H](CC(C)C)NC(=O)c1cc(Cl)ccc1OCc1ccccc1`, the GI50 in the assay with K562 was over 100 µM; in the assay on CCRF-CEM, 68.2 µM; in the assay with U-266 it was 88.5 µM.

Take `CON(C)C(=O)[C@H](CC(C)C)NC(=O)c1cc(Cl)ccc1O`: the results for the GI50 in the assay with K562, in the assay on CCRF-CEM and in the assay with U-266 were over 100 µM, 58.6 µM and over 100 µM, respectively.

Turning to `CON(C)C(=O)[C@H](CC(C)C)NC(=O)c1cc(Cl)ccc1OCc1ccccc1`, the GI50 with K562 is 42.7 µM; in the assay on CCRF-CEM, 45.2 µM; with U-266 it was 54.1 µM.

For `CON(C)C(=O)[C@H](CC(C)C)NC(=O)[C@H](CC(C)C)NC(=O)c1cc(Cl)ccc1OCc1ccccc1`, the GI50 with K562 is 33.2 µM; in the assay with CCRF-CEM, 22.2 µM; in the assay with U-266 it was 35.2 µM.

Take `COC(=O)[C@H](CC(C)C)NC(=O)[C@H](CC(C)C)NC(=O)[C@H](CC(C)C)NC(=O)c1cc(Cl)ccc1OCc1ccccc1`: the results for the GI50 with K562, in the assay with CCRF-CEM and in the assay on U-266 were 87.5 µM, 48.4 µM and 84.9 µM, respectively.

Consider `CON(C)C(=O)[C@H](CC(C)C)NC(=O)[C@H](Cc1ccccc1)NC(=O)[C@H](CC(C)C)NC(=O)c1cc(Cl)ccc1O`, for which the GI50 is 30.9 µM in the assay on K562, 17.2 µM in the assay with CCRF-CEM and 32.8 µM in the assay on U-266.

Take `CC(C)C[C@H](NC(=O)c1cc(Cl)ccc1OCc1ccccc1)C(=O)N[C@@H](CC(C)C)C(=O)N[C@@H](C=O)CC(C)C`: the Activity turned out to be 18% in assay [1], 74.3% in assay [3] and 35.5% in assay [4]. The GI50 is 0.98 µM in the assay on K562, 0.58 µM in the assay on CCRF-CEM and 0.38 µM with U-266. Further, the IC50 in assay [2] was found to be 0.182 µM.

Take `CON(C)C(=O)[C@H](CC(C)C)NC(=O)[C@H](Cc1ccccc1)NC(=O)[C@H](CC(C)C)NC(=O)c1cc(Cl)ccc1OCc1ccccc1`: the GI50 is 16.4 µM in the assay with K562, 19 µM with CCRF-CEM and 48.6 µM in the assay with U-266.

Turning to `CC(C)C[C@@H](CO)NC(=O)[C@H](Cc1ccccc1)NC(=O)[C@H](CC(C)C)NC(=O)c1cc(Cl)ccc1O`, the GI50 in the assay on K562 is 22.4 µM; with CCRF-CEM, 8.45 µM; in the assay with U-266 it was 11.8 µM.

As for `CC(C)C[C@H](NC(=O)c1cc(Cl)ccc1O)C(=O)N[C@H](C=O)Cc1ccccc1`, the Activity in assay [1] is over 100%; in assay [3], 81%; in assay [4], over 100%. The GI50 in the assay on K562 was 57.9 µM; in the assay on CCRF-CEM it was 27.7 µM; with U-266, 64.9 µM. In assay [2], this compound gave an IC50 of over 1 µM.

`CC(C)C[C@@H](C=O)NC(=O)[C@H](CC(C)C)NC(=O)[C@H](CC(C)C)NC(=O)c1cc(Cl)ccc1OCc1ccccc1`: the Activity in assay [1] is 11.8%; in assay [3], 54.2%; in assay [4] it was 34.6%. Besides, the GI50 in the assay on K562 was 0.76 µM; in the assay with CCRF-CEM it was 0.41 µM; with U-266 it was 0.2 µM. For the same compound, the IC50 in assay [2] came out at 0.057 µM.

Take `CON(C)C(=O)[C@@H](CC(C)C)NC(=O)[C@H](Cc1ccccc1)NC(=O)c1cc(Cl)ccc1OCc1ccccc1`: the results for the GI50 in the assay with K562, with CCRF-CEM and in the assay with U-266 were 25.8 µM, 32.2 µM and 67.4 µM, respectively.

As for `CON(C)C(=O)[C@H](Cc1ccccc1)NC(=O)[C@H](CC(C)C)NC(=O)[C@H](CC(C)C)NC(=O)c1cc(Cl)ccc1OCc1ccccc1`, the GI50 with K562 is 44.2 µM; in the assay on CCRF-CEM, 15.1 µM; with U-266, 47.2 µM.

Regarding `CC(C)C[C@H](NC(=O)c1cc(Cl)ccc1O)C(=O)N[C@@H](Cc1ccccc1)C(=O)N[C@H](CO)Cc1ccccc1`, the 50% growth inhibitory concentration (GI50) in the assay on K562 was 27.3 µM; in the assay with CCRF-CEM, 10.8 µM; in the assay with U-266, 18.9 µM.

As to `CON(C)C(=O)[C@H](Cc1ccccc1)NC(=O)[C@H](CC(C)C)NC(=O)c1cc(Cl)ccc1O`, the GI50 in the assay on K562 is 93.6 µM; in the assay with CCRF-CEM it was 48.2 µM; with U-266, 79.2 µM.

For `CON(C)C(=O)[C@H](Cc1ccccc1)NC(=O)[C@H](Cc1ccccc1)NC(=O)[C@H](CC(C)C)NC(=O)c1cc(Cl)ccc1O`, the 50% growth inhibitory concentration (GI50) in the assay with K562 is 22.2 µM; with CCRF-CEM it was 16.3 µM; with U-266, 23.1 µM.

In the case of `CON(C)C(=O)[C@@H](CC(C)C)NC(=O)[C@H](CC(C)C)NC(=O)[C@H](CC(C)C)NC(=O)c1cc(Cl)ccc1OCc1ccccc1`, the figures for the GI50 in the assay on K562, in the assay on CCRF-CEM and with U-266 were 34 µM, 11.5 µM and 23.7 µM, respectively.

As for `CON(C)C(=O)C(Cc1ccccc1)NC(=O)[C@H](Cc1ccccc1)NC(=O)c1cc(Cl)ccc1O` (some centres not stated), the GI50 in the assay on K562 was 79.5 µM; in the assay with CCRF-CEM it was 54.2 µM; with U-266, 68.7 µM.

With `CON(C)C(=O)[C@H](Cc1ccccc1)NC(=O)c1cc(Cl)ccc1OCc1ccccc1`, the GI50 in the assay with K562 is 50.9 µM; with CCRF-CEM, 65.2 µM; with U-266, 92.3 µM.

For the compound `COC(=O)[C@H](Cc1ccccc1)NC(=O)[C@H](CC(C)C)NC(=O)[C@H](CC(C)C)NC(=O)c1cc(Cl)ccc1OCc1ccccc1`, the values for the GI50 in the assay on K562, in the assay on CCRF-CEM and with U-266 were 70.3 µM, 31.4 µM and 72.2 µM, respectively.

In the case of `CON(C)C(=O)[C@H](CC(C)C)NC(=O)[C@H](CC(C)C)NC(=O)c1cc(Cl)ccc1O`, the GI50 in the assay on K562 is 98.1 µM; in the assay on CCRF-CEM it was 63 µM; with U-266, 69 µM.

`CON(C)C(=O)[C@H](Cc1ccccc1)NC(=O)[C@H](Cc1ccccc1)NC(=O)[C@H](CC(C)C)NC(=O)c1cc(Cl)ccc1OCc1ccccc1`: the figures for the GI50 in the assay on K562, in the assay with CCRF-CEM and with U-266 were 34.7 µM, 35.7 µM and 56.3 µM, respectively.

For `CON(C)C(=O)[C@H](Cc1ccccc1)NC(=O)[C@H](CC(C)C)NC(=O)c1cc(Cl)ccc1OCc1ccccc1`, the GI50 is 22.5 µM in the assay with K562, 19.5 µM in the assay on CCRF-CEM and 81.9 µM in the assay with U-266.

Consider `COC(=O)[C@H](Cc1ccccc1)NC(=O)[C@H](Cc1ccccc1)NC(=O)[C@H](CC(C)C)NC(=O)c1cc(Cl)ccc1OCc1ccccc1`, for which the GI50 with K562 is 72 µM; in the assay with CCRF-CEM, 48 µM; in the assay on U-266, 82.1 µM.

In the case of `CON(C)C(=O)[C@@H](CC(C)C)NC(=O)[C@H](Cc1ccccc1)NC(=O)[C@H](CC(C)C)NC(=O)c1cc(Cl)ccc1OCc1ccccc1`, the GI50 is 28.9 µM with K562, 17.6 µM with CCRF-CEM and 22.6 µM in the assay on U-266.

In the case of `CON(C)C(=O)[C@H](CC(C)C)NC(=O)[C@H](CC(C)C)NC(=O)[C@H](CC(C)C)NC(=O)c1cc(Cl)ccc1OCc1ccccc1`, the GI50 in the assay on K562 is 55.6 µM; in the assay on CCRF-CEM, 30.6 µM; in the assay on U-266, 55.2 µM.
